Results pooled from the literature.
Protocols differ between the studies behind these lines.
Target: Serine/threonine-protein kinase Sgk3 (SGK3, Homo sapiens, UniProt Q96BR1)
Residues used in one study (Q96BR1 1-496): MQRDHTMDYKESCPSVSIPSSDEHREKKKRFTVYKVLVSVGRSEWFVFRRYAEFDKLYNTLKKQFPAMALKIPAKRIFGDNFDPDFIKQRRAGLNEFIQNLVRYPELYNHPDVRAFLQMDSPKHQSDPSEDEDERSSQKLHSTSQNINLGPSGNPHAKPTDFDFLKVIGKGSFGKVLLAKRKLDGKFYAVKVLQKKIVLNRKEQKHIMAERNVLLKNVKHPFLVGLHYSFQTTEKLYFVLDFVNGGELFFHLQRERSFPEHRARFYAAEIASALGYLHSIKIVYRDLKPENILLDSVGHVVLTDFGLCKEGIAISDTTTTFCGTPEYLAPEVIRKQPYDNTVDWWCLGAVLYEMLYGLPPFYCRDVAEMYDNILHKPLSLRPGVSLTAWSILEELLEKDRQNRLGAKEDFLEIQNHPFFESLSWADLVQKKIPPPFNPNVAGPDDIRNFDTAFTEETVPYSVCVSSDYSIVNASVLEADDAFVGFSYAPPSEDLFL

Cc1cc(O)c(-c2ccc([C@@H](C)CN(C)C)cc2)c2c1[nH]c(=O)c1sccc12  inhibition (enzyme activity, inhibitor; 0.1 µM): 3.22%
CCCCC(=O)Nc1ccc(-c2ccc3ncn(CCC)c(=O)c3c2)cn1  remaining binding (binding, competition with immobilised ligand; 0.5 µM): 97%
CO[C@@H]1[C@H](N(C)C(=O)c2ccccc2)C[C@H]2O[C@]1(C)n1c3ccccc3c3c4c(c5c6ccccc6n2c5c31)C(=O)NC4  inhibition (enzyme activity, inhibitor; 1 µM): 43%
CC(C)S(=O)(=O)c1ccc2nccc(Nc3ccc4sc(C5CCCC5)nc4c3)c2c1  activity vs control (enzyme activity, inhibitor; 1 µM): 110%
COc1ccc2[nH]c3c4[nH]c5ccc(OC)cc5c4c4c(c3c2c1)C(=O)NC4=O  remaining binding (binding; 1 µM): 8.1%
C=CC(=O)N1CCC[C@@H](n2nc(-c3ccc(Oc4ccccc4)cc3)c3c(N)ncnc32)C1  inhibition (enzyme activity, inhibitor; 1 µM): 9%
C[C@H]1CC[C@H](n2c3cnccc3c3cnc(Nc4ccc5c(n4)CCN(C(=O)CO)C5)nc32)CC1  remaining signal (cell-free assay; 1 µM): 39%
C#Cc1cc(-c2cc(Nc3nc(N[C@@H](C)c4ccc(F)cn4)ncc3Cl)n[nH]2)ccc1C=O  inhibition (enzyme activity, inhibitor; 0.2 µM): 19.1%
